Bioassay records as filed in PubChem BioAssay.
PolyA inhibitor: blocks polyadenylation in yeast reporter cells. activity score, % at 12 µM. S. cerevisiae SKY197-pL101 polyadenylation reporter, beta-gal luminescence; efflux-impaired pdr1/pdr3 knockout yeast; score 100 = 6 SD above DMSO. hit rate 0.02% among 300,000;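 active = lowest replicate activity score at least 50, where 100 means six control SD above control mean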;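 also: yeast exposed to compound for 9 h at 30 °C; higher score means more reporter readthrough which indicates perturbed polyadenylation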
procasp3 activ: activators of human procaspase-3 | hit rate 0.11% among 330,000 | recombinant procaspase-3 D3A, Ac-DEVD-pNA absorbance 405 nm | activation, % at 8.5 µM;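 active = activation above the mean of all tested compounds plus 3 SD, cut at about 21% in these data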;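 also: 0% = DMSO alone and 100% = DMSO wells spiked with extra 5 µM PC-3 D3A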
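Test system: Procaspase-3 D3A mutant; medium: Zinc-free HEPES/NaCl buffer with 0.01% Triton X-100 at pH 7.4; reagent: DEVD-pNA substrate; doses: one concentration, 8.5 µM nominal, 0.8% DMSO; times: 1 h preincubation plus 2 h reaction at 25 °C; signal: Epi-absorbance at 405 nm of released p-nitroaniline, 0 and 120 min; replicates: singlicate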
procasp7 counter: counter-screen: procaspase-7 (human) activation; hit rate 0.093% among 330,000; P55210; recombinant procaspase-7, Ac-DEVD-pNA absorbance 405 nm; D23A/D198A/D206A triple mutant, cannot self-cleave; scale: DMSO 0, 5 µM enzyme 100; AID 463210; activation, % at 8.5 µM;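 active = percent activation above the screen-wide mean plus 3 SD, cut at about 25% in these data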
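Test system: Procaspase-7 triple mutant (PC-7 D3A). Also added: Ac-DEVD-pNA substrate, 400 µM as added. Schedule: 1 h enzyme–compound preincubation and 2 h substrate reaction, both 25 °C. Signal: p-Nitroaniline absorbance at 405 nm, read at 0 and 120 min. Control set: low DMSO alone, high DMSO plus 5 µM PC-7.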
AHR activator: activates the human aryl hydrocarbon receptor; P35869; AHR-responsive luciferase reporter cells, luminescence; activation, % at 5 µM; hit rate 2.5% among 320,000; AID 2796; in the data active = activation above about 47%;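 also: 0% = vehicle wells and 100% = reference agonist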
AHR act cf: confirmation of human aryl hydrocarbon receptor activators | shares compounds with AHR activator | human cells, AHR-responsive luciferase reporter, luminescence | activation, % at 9 µM | hit rate 87% among 2,300; in the data active = activation above about 49%;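 also: HepG2 hepatoma cells carrying a DRE-driven firefly luciferase reporter; 0% = vehicle wells and 100% = reference agonist wells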
PXR act counter: PXR activation, counter-screen for AHR activators. shares compounds with AHR activator. cell-based PXR reporter, luciferase luminescence. activation, % at 11.6 µM. hit rate 88% among 2,300. AID 434939; in the data active = activation above about 11%;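 also: human hepatoma DPX-2 cells expressing full-length human PXR; 0% = DMSO and 100% = reference agonist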
Target sequence (O75469 whole entry, looked up): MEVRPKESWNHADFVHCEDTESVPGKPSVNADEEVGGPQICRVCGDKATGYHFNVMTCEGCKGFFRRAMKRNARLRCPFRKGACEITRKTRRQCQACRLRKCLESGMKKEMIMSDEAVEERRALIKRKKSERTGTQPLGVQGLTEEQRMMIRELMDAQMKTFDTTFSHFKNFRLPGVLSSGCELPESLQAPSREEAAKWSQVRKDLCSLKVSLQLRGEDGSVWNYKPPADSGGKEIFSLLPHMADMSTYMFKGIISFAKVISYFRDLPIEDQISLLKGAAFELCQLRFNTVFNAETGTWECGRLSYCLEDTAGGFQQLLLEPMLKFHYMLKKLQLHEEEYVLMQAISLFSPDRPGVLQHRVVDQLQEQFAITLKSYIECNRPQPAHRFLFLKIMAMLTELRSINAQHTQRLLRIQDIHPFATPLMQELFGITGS
Starred values were filed as active, the others as inactive; . = no result given. Shown are actives, neighbours in structure and some others; about 2.6% of the full set was active somewhere.

SMILES | PolyA inhibitor | procasp3 activ | procasp7 counter | AHR activator | AHR act cf | PXR act counter
O=[N+]([O-])c1cccc(C(=Nc2ccccc2Cl)NO)c1 | -9 | 8 | 2 | 85* | 73* | 50*
O=C(CN1C(=O)COc2ccccc21)c1cccc(Cl)c1 | 1 | 13 | -5 | 6 | . | .
O=C(NCCN1C(=O)C2C3C=CC(C3)C2C1=O)N1CCCCC1 (stereo not given) | -2 | 7 | -6 | 92* | 6 | 21*
CCOC(=O)c1oc2ccccc2c1N | 3 | -6 | -1 | 82* | 122* | .
Cc1cc(Cl)cc(Cl)c1OCCN1CCCC1 | 1 | -9 | 3 | -1 | . | .
Cc1ccc(C(=O)Nc2ccc3c(c2)OCO3)o1 | 16 | -6 | -4 | 122* | 108* | 39*
CN(C)c1ccc(NC(=O)C(=O)NCCOc2ccccc2)cc1 | -5 | 0 | 1 | 9 | . | .
Cc1ccccc1-c1nsc(SCC(=O)NCc2ccc3c(c2)OCO3)n1 | -16 | -1 | -3 | 86* | 44 | 30*
CCc1nn(CC(=O)NCCc2ccc(S(N)(=O)=O)cc2)c(=O)c2cc3sccc3n12 | 3 | 4 | -3 | -1 | . | .
Cc1noc(C(=O)Nc2ccc(F)cc2F)c1Cl | 3 | . | . | . | . | .
COc1ccc(-c2noc(-c3ccc(Br)o3)n2)cc1 | 27 | 0 | 6 | 79* | 107* | 17*
O=C1CCCc2nc3c(cc21)C(O)Oc1c-3ccc2ccccc12 (stereo not given) | 2 | -9 | -4 | 148* | 13 | 45*
CN(C)C(=O)CSc1n[nH]c(=O)n1CCc1ccccc1 | 4 | 2 | -10 | -1 | . | .
COc1ccc(-n2nc3ccccc3n2)cc1 | 7 | 5 | -2 | 17 | . | .
Cn1c(NC(=O)c2cccc(C(F)(F)F)c2)cc(=O)n(C)c1=O | 13 | 5 | 10 | 136* | 120* | 16*
O=C(/C=C/c1cccc2ccccc12)c1ccncc1 | -9 | 2 | 2 | 8 | . | .
COc1ccc(Cl)cc1Nc1nc(N)c2ccccc2n1 | 17 | -3 | -10 | 105* | 115* | 14*
Cn1c(SCC(=O)NCc2ccccc2)nc2c([nH]c3ccccc32)c1=O | 13 | 2 | 1 | 84* | 97* | 126*
CCn1c2ccccc2c2cc(Nc3cc(C)nc4ncnn34)ccc21 | -1 | -1 | 14 | 132* | 89* | 90*
CC(=O)C1=C(C)NC(SCC(=O)c2ccc(Cl)c(Cl)c2)=C(C#N)C1c1ccco1 (stereo not given) | 1 | -5 | -20 | 42 | . | .
CC1CCCCC1NC(=O)C(C)N1C(=O)c2ccccc2C1=O (stereo not given) | . | 3 | 0 | 1 | . | .
C=CCCC(=O)Nc1nc(C)c(-c2csc(Nc3ccc(Cl)cc3Cl)n2)s1 | 6 | -2 | -3 | 102* | 73* | 25*
O=C(O)c1nn(CCOc2ccc(Br)cc2)c(=O)c2ccccc12 | -1 | 14 | 0 | 0 | . | .
O=c1[nH]c(CSc2ccccn2)nc2c1cnn2-c1ccccc1 | -19 | 8 | 4 | 97* | 71* | 34*
COc1ccc(-c2cc(C(=O)N/N=C/c3cccnc3)c3cc(C)cc(C)c3n2)cc1 | -16 | . | . | . | . | .
SMILES | PolyA inhibitor | procasp3 activ | procasp7 counter | AHR activator | AHR act cf | PXR act counter
O=C(COC(=O)Cc1cccs1)NCC(=O)Nc1ccc(F)cc1 | . | -3 | -6 | 2 | . | .
N/C(=N\OC(=O)c1cccc(Br)c1)c1ccccn1 | -11 | 0 | 3 | 99* | 95* | 4
CC(=O)Cn1c(CN2CCN(C(=O)c3ccco3)CC2)nc2c1c(=O)n(C)c(=O)n2C | 22 | -2 | 0 | 0 | . | .
COc1ccc(NS(=O)(=O)c2ccc3oc(Nc4ccc5c(c4)OCCO5)nc3c2)cc1 | 3 | 0 | -11 | 87* | 60* | 19*
CCc1c(C)sc(NC(=O)c2cccs2)c1C#N | -15 | -1 | -14 | 90* | 90* | 39*
O=C1C=C(c2cc(Cl)cc(Cl)c2)C[C@@H](c2ccc3c(c2)OCO3)C1 | . | 4 | 4 | 30 | . | .
FC(F)(F)c1nnc(-c2ccccc2)nc1N1CCCC1 | -34 | 5 | -2 | 85* | 131* | 52*
COc1cccc(-n2c(SCC(=O)NCCC3=CCCCC3)nc3n[nH]c(C)c3c2=N)c1 | 0 | 1 | 9 | 82* | 91* | 161*
CSc1nc(N)c2c3c(sc2n1)COC(C(C)C)C3 (stereo not given) | -14 | 1 | -6 | 97* | 109* | 18*
O=C(Nc1ccc(S(=O)(=O)N2CCCC2)cc1)c1cc(F)c(F)cc1Cl | 4 | 3 | -5 | -2 | . | .
CS(=O)(=O)N(CC(=O)Nc1ccc2c(c1)OCO2)Cc1ccccc1 | 19 | -4 | 14 | 15 | . | .
O=C(Cc1ccccc1F)Nc1cc(S(=O)(=O)N2CCOCC2)ccc1N1CCOCC1 | . | 12 | 0 | -2 | . | .
CC(=O)/C=C/c1ccccc1O | -4 | 7 | 0 | -2 | . | .
NC(=O)c1ccc(NC(=O)COC(=O)CCC(=O)c2ccc(Cl)cc2)cc1 | 32 | 6 | 0 | -1 | . | .
C[C@H](NC(=O)c1cc2cc(Cl)ccc2n1C)C(=O)N1CCC(C(=O)O)CC1 | -7 | . | . | . | . | .
COc1cc(OC)cc(-c2c(-c3cccs3)c3cc(-c4ccc(C(N)=O)cc4)ccc3n2C)c1 | . | -1 | -5 | 1 | . | .
COc1ccc(-c2[nH]c(-c3cc(OC)c4c(c3)OCO4)nc2-c2ccccc2)cc1 | -1 | 1 | -6 | 107* | 54* | 57*
Cc1ccc(N2CC(C)Cn3c2nc2c3c(=O)[nH]c(=O)n2C)cc1C (stereo not given) | 20 | 14 | 20 | 7 | . | .
CC(C)N(C)C(=O)C(=O)c1cccn1-c1cccc(Cl)c1C#N | -14 | 5 | 4 | 1 | . | .
COc1ccc(C(=O)Nc2ccccc2-c2nnn(CC(=O)NCc3ccco3)n2)cc1 | 26 | -3 | 0 | 103* | -1 | 26*
Cc1cc(C)nc(SCc2nc(N)nc(-c3ccccc3O)n2)n1 | -7 | -1 | -1 | 84* | 91* | 38*
CCc1noc(N)c1C(=O)Nc1ccc(F)c(Cl)c1 | -13 | -2 | 7 | 80* | 109* | 12*
Cc1cc(O)c2/c(=N\N)c(-c3csc(C)n3)coc2c1 | 13 | -3 | -5 | 2 | . | .
